Measured values as given in ChEMBL document CHEMBL1145938, “Synthesis and structure-activity relationship of aminobenzophenones. A novel class of p38 MAP kinase inhibitors with high antiinflammatory activity” (J Med Chem, 2003).

What was measured:
MAP kinase p38 [1] = biological target: T1, MAP kinase p38 (Homo sapiens, UniProt O15264+Q15759+Q16539+P53778); experiment: In vitro inhibition of TNF-alpha release from LPS stimulated human peripheral blood mononuclear cells.; format: functional
Method in brief: (§1)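 Human PBMC from buffy coats (Lymphoprep), 5×10^5 cells/mL in RPMI1640 with 2% FCS, glutamine, penicillin/streptomycin; 30 min preincubation with compound, then LPS stimulation, 18 h at 37 °C, 5% CO2.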

[2] = biological target: T2, Mitogen-activated protein kinase 14 (Homo sapiens, UniProt Q16539); experiment: In vitro inhibitory activity determined against human mitogen-activated protein kinase p38 alpha
T2 sequence (Q16539 whole entry): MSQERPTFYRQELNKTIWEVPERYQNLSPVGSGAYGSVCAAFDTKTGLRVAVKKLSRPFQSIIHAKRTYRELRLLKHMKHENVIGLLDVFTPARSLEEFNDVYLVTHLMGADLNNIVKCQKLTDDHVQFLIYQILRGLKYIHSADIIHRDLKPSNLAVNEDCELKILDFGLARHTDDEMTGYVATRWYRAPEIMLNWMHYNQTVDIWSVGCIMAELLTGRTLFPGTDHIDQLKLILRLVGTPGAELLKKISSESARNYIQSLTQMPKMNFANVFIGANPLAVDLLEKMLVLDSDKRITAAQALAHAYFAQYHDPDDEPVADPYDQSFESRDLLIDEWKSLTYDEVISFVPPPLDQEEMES

MAP kinase p38 [3] = biological target: T1, MAP kinase p38; experiment: In vitro inhibition of IL1-beta release from LPS stimulated human peripheral blood mononuclear cells.; format: functional; method in brief: as §1
[4] = biological target: Mitogen-activated protein kinase 11 (Homo sapiens) (UniProt Q15759); experiment: Inhibition of Mitogen-activated protein kinase p38 beta at 1 uM
Chain of Mitogen-activated protein kinase 11 (Homo sapiens) (Q15759 whole entry, canonical isoform): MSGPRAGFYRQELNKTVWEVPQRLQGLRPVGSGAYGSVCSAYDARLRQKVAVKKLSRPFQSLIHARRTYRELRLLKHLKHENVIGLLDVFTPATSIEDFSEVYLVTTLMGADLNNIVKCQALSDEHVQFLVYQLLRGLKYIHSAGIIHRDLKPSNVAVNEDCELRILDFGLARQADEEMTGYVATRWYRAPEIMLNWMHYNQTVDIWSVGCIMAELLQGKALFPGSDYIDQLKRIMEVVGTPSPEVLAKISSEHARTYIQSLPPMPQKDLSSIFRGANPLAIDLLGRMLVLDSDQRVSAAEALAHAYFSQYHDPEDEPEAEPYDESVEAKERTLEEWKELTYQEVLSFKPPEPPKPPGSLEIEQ
Method in brief: (§2)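 FLAG-tagged p38 isoform cDNA (β2, γ or δ) transfected into COS-1 cells; kinase activity of the expressed isoform measured with compound at 1 μM.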

[5] = biological target: T3, Mitogen-activated protein kinase 12 (Homo sapiens) (UniProt P53778); experiment: Inhibition of Mitogen-activated protein kinase p38 gamma at 1 uM; method in brief: as §2
T3 sequence (whole entry): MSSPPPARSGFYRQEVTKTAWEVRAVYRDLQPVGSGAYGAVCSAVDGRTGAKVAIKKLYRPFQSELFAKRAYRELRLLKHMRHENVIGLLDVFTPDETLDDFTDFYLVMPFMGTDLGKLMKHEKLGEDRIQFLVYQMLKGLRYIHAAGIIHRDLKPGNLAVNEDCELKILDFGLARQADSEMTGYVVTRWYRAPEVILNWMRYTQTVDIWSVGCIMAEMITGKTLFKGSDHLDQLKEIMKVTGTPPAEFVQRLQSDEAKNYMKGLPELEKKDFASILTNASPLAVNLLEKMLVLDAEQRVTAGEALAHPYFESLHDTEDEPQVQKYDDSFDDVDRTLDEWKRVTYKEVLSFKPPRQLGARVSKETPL

Mus musculus [6] = species on record: Mus musculus; experiment: Inhibition of ear swelling in oxazolone-induced murine allergic contact dermatitis at 0.5 mg/ear at 24 hr; format: functional
Method in brief: (§3)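 Groups of six female inbred BALB/cABOM mice (18–21 g) were sensitized with oxazolone on the clipped abdomen 7 days before right-ear challenge. Compound in acetone (20 μL) or vehicle was applied once, 30 min after challenge. Ear swelling (right minus left ear thickness) was read at 24, 48 and 72 h. Values are mean % inhibition ± SEM of four or five experiments.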

[7] = biological target: T4, Mitogen-activated protein kinase 13 (Homo sapiens) (UniProt O15264); experiment: Inhibition of Mitogen-activated protein kinase p38 delta at 1 uM; method in brief: as §2
T4 sequence (whole entry): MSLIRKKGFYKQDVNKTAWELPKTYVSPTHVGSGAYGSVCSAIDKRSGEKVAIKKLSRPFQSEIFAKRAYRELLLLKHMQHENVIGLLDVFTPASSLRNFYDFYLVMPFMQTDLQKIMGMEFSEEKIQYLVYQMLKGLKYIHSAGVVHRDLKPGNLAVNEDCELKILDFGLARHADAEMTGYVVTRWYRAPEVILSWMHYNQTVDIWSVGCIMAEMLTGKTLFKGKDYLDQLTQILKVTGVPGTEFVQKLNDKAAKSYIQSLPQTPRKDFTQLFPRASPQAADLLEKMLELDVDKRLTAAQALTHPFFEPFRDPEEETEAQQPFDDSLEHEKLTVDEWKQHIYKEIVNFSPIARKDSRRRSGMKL

Homo sapiens [8] = species on record: Homo sapiens; experiment: In vitro inhibition of gamma-interferon release by human […]; format: functional
Method in brief: (§4)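 Human PBMC were isolated from buffy coats and diluted 1:1 in saline. Cells were held at 5×10^5 cells/mL in RPMI1640 with 2 mM glutamine and penicillin/streptomycin, then preincubated 30 min with compound. IL-12: 2% FCS, IFN-γ 95 ng/mL for 18 h, then LPS for 24 h. IL-2 and IFN-γ: 10% FCS, phytohemagglutinin for 48 h. Supernatant cytokine measured by sandwich ELISA.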

Mus musculus [9] = experiment: Inhibition of ear swelling induced by oxazolone in murine allergic contact dermatitis model at 0.5 mg/ear at 48 hr (in vivo)
[10] = biological target: T5, Myeloperoxidase (Mus musculus) (UniProt P11247); experiment: Inhibition of myeloperoxidase (MPO) activity induced by oxazolone in murine allergic contact dermatitis model at 0.5 mg/ear at 72 hr
T5 sequence (whole entry): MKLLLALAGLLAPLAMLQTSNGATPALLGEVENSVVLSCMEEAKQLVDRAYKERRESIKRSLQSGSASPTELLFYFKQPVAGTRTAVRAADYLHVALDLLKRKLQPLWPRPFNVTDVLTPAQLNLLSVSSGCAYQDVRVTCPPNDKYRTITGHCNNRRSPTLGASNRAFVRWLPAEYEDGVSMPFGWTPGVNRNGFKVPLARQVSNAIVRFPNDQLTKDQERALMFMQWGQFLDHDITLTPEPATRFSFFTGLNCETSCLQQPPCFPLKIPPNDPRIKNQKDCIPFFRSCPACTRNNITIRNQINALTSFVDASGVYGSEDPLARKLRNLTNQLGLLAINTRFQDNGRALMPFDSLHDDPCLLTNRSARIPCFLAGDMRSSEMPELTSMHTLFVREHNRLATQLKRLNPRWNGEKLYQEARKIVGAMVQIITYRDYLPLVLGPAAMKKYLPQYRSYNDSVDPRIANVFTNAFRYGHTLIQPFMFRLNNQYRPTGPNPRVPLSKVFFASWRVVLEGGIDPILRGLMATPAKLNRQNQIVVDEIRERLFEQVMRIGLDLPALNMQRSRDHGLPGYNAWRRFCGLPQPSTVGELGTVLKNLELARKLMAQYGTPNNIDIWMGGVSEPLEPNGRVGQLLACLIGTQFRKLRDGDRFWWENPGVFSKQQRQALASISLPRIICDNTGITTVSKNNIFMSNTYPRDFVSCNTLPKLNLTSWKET

Mus musculus [11] = experiment: Inhibition of ear weight induced by 12-O-tetradecanoylphorbol-13-acetate (TPA) in murine chronic irritative contact dermatitis model at 0.5 mg/ear (in vivo); format: functional
Method in brief: (§5)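 Murine TPA-induced chronic irritative ear dermatitis, with compound given topically per ear. Ear swelling and ear weight were determined 5 h after the last application. Values are mean % inhibition ± SEM of three to five experiments.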

[12] = biological target: Mitogen-activated protein kinase; ERK1/ERK2 (Homo sapiens) (UniProt P27361+P28482); experiment: Inhibition of Mitogen-activated protein kinase 3/Mitogen-activated protein kinase 1 (ERK) at 10 uM; format: protein assay
Chain of Mitogen-activated protein kinase; ERK1/ERK2 (Homo sapiens) (P27361 whole entry, looked up): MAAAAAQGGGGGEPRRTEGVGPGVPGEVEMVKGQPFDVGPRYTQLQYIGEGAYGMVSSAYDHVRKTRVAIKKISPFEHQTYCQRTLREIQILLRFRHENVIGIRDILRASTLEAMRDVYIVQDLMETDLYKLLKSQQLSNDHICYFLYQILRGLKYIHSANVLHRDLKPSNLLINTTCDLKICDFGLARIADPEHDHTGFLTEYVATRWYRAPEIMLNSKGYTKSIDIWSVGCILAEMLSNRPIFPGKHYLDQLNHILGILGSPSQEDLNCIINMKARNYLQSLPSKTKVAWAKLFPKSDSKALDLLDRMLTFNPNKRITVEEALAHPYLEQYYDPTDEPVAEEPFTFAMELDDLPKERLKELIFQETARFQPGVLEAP
Chain of Mitogen-activated protein kinase; ERK1/ERK2 (Homo sapiens) (P28482 whole entry, looked up): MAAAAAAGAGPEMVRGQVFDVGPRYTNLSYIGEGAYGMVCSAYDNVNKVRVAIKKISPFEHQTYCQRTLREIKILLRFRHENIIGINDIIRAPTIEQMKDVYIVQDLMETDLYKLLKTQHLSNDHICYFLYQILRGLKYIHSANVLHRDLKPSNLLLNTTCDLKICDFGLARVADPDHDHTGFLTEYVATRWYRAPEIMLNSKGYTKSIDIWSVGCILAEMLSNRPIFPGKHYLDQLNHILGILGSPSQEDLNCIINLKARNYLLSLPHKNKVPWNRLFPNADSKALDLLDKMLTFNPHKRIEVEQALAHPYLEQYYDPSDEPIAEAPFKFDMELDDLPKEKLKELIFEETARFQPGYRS
Method in brief: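 MCF-7 cells stimulated with EGF; ERK1/2 activity measured with a modified cell-signalling ERK1/2 kinase kit in presence of compound.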

MAP kinase p38 [13] = biological target: T1, MAP kinase p38; experiment: In vitro inhibition of cytokine IL-6 release by human […]; format: functional
Method in brief: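 PBMC isolated from buffy coats, 5×10^5 cells/mL in RPMI1640 plus 2% FCS, glutamine and antibiotics. Compound added 30 min before LPS; culture 6 h. Supernatant IL-6 or IL-8 quantified by ELISA kits.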

Mus musculus [14] = experiment: Inhibition of ear swelling induced by 12-O-tetradecanoylphorbol-13-acetate (TPA) in murine chronic irritative contact dermatitis model at 0.5 mg/ear (in vivo); format: functional; method in brief: as §5
Mus musculus [15] = species on record: Mus musculus; experiment: Inhibition of ear swelling induced by oxazolone induced murine allergic contact dermatitis model at 0.5 mg/ear at 72 hr; format: functional; method in brief: as §3
MAP kinase p38 [16] = biological target: T1, MAP kinase p38; experiment: In vitro inhibition of cytokine IL-10 release by human […]; format: functional
Method in brief: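 Buffy-coat PBMC at 5×10^5 cells/mL in RPMI1640 with 10% FCS, glutamine, antibiotics; 30 min compound preincubation, then phytohemagglutinin stimulation and 48 h incubation.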

[17] = biological target: T2, Mitogen-activated protein kinase 14; experiment: Inhibition of Mitogen-activated protein kinase p38 alpha at 1 uM
Method in brief: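 FLAG-tagged p38α cDNA was transfected into COS-1 cells. Kinase activity of the expressed isoform was measured with compound at 1 μM.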

[18] = biological target: Mitogen-activated protein kinase 8 (Homo sapiens) (UniProt P45983); experiment: Inhibition of c-Jun N-terminal kinase 1 at 10 uM
Chain of Mitogen-activated protein kinase 8 (Homo sapiens) (P45983 whole entry): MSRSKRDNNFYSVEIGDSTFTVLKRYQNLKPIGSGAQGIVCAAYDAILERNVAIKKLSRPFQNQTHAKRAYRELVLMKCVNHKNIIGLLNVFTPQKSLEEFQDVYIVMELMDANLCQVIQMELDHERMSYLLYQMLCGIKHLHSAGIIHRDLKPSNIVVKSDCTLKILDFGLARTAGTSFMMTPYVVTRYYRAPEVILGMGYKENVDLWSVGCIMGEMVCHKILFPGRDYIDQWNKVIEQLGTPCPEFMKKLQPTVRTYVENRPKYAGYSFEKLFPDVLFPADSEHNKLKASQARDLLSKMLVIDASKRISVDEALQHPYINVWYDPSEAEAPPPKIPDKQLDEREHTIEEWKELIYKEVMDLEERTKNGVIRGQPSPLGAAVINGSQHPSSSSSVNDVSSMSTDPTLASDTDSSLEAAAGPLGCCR
Method in brief: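 JNK1 activity from UV-stimulated MCF-7 cells, measured with a JNK1 kinase kit in presence of compound.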

Homo sapiens [19] = species on record: Homo sapiens; experiment: In vitro inhibition of cytokine IL-12 release by human […]; format: functional; method in brief: as §4
MAP kinase p38 [20] = biological target: T1, MAP kinase p38; experiment: In vitro inhibition of cytokine IL-8 release by human peripheral blood mononuclear cells
[21] = biological target: T5, Myeloperoxidase (Mus musculus); experiment: Inhibition of myeloperoxidase (MPO) activity induced by TPA in murine chronic irritative contact dermatitis model at 0.5 mg/ear (in vivo); format: organism-based
Homo sapiens [22] = species on record: Homo sapiens; experiment: In vitro inhibition of cytokine IL-2 release by human […]; format: functional; method in brief: as §4
Mus musculus [23] = experiment: Inhibition of ear weight induced by 12-O-tetradecanoylphorbol-13-acetate (TPA) in murine chronic irritative contact dermatitis model at 0.001 mg/ear (in vivo); format: functional; method in brief: as §5
Mus musculus [24] = experiment: Inhibition of ear swelling induced by 12-O-tetradecanoylphorbol-13-acetate (TPA) in murine chronic irritative contact dermatitis model at 0.001 mg/ear (in vivo); format: functional; method in brief: as §5
[25] = biological target: T5, Myeloperoxidase (Mus musculus); experiment: Inhibition of myeloperoxidase (MPO) activity induced by TPA in murine chronic irritative contact dermatitis model at 0.001 mg/ear (in vivo); format: organism-based

Row | IC50 (MAP kinase p38 [1]) [nM] | IC50 [2] [nM] | IC50 (MAP kinase p38 [3]) [nM] | SMILES | also measured
1 | 10 | 63 | 21 | CC(=O)Nc1ccccc1Nc1ccc(C(=O)c2ccccc2C)c(Cl)c1 | 
2 | 8 | 13 | 22 | Cc1ccccc1C(=O)c1ccc(Nc2ccccc2N)cc1C | 
3 | 44 | 101 | 70 | Cc1ccccc1C(=O)c1ccc(N(C)c2ccccc2N)cc1Cl | 
4 | 3 | 21 | 9 | CCNC(=O)Nc1ccccc1Nc1ccc(C(=O)c2ccccc2C)c(Cl)c1 | 
5 | 14 | 12 | 26 | Cc1ccccc1Nc1ccc(C(=O)c2ccccc2C)c(Cl)c1 | 
6 | 6 | 42 | 16 | CCOC(=O)Nc1ccccc1Nc1ccc(C(=O)c2ccccc2C)c(Cl)c1 | 
7 | > 10000 | 1550 | > 5000 | C=C(c1ccccc1C)c1ccc(Nc2ccccc2N)cc1Cl | 
8 | 382 | 437 | 427 | Cc1ccccc1C(=O)c1ccc(Nc2ccccc2[N+](=O)[O-])cc1Cl | 
9 | 1349 | 193 | 175 | O=C(c1ccccc1)c1ccc(Nc2ccccc2)cc1 | 
10 | 47 | 29 | 67 | Cc1ccccc1C(=O)c1ccc(Nc2ccccc2N)cc1 | 
11 | 214 | 139 | 437 | Nc1ccccc1Nc1ccc(C(=O)c2ccccc2)c(Cl)c1 | 
12 | 20 | 5 | 28 | COc1ccccc1C(=O)c1ccc(Nc2ccccc2N)cc1Cl | 
13 | 24 | 7 | 119 | Cc1ccccc1C(=O)c1ccc(Nc2ccccc2)cc1Cl | 

Second part, the molecule before the results:

Row | SMILES | IC50 (MAP kinase p38 [1]) [nM] | IC50 [2] [nM] | IC50 (MAP kinase p38 [3]) [nM] | also measured
14 | Nc1ccccc1Nc1ccc(C(=O)c2ccccc2-c2ccccc2)cc1 | 444 | 811 | 483 | 
15 | Nc1ccccc1Nc1ccc(C(=O)c2ccccc2)cc1 | 159 | 145 | 226 | 
16 | Cc1cc(F)ccc1Nc1ccc(C(=O)c2ccccc2C)c(Cl)c1 | 4 | 4 | 17 | inhibition [4]: 92%; inhibition [5]: 5%; Inhibition (Mus musculus [6]): 40%; inhibition [7]: 4%; IC50 (Homo sapiens [8]): > 1000 nM; Inhibition (Mus musculus [9]): 46%; inhibition [10]: 57%; Inhibition (Mus musculus [11]): 26%; inhibition [12]: 0%; IC50 (MAP kinase p38 [13]): 35 nM; Inhibition (Mus musculus [14]): 26%; Inhibition (Mus musculus [15]): 54%; IC50 (MAP kinase p38 [16]): 51 nM; inhibition [17]: 88%; inhibition [18]: 0%; IC50 (Homo sapiens [19]): > 1000 nM; IC50 (MAP kinase p38 [20]): 79 nM; inhibition [21]: 60%; IC50 (Homo sapiens [22]): > 1000 nM
17 | Fc1ccc(-c2ncn(C3CCNCC3)c2-c2ccncc2)cc1 [VK-19911] |  |  |  | inhibition [4]: 59%; inhibition [5]: 0%; inhibition [7]: 8%; IC50 (Homo sapiens [8]): > 1000 nM; inhibition [12]: 0%; inhibition [17]: 73%; inhibition [18]: 9%; IC50 (Homo sapiens [19]): > 1000 nM; IC50 (Homo sapiens [22]): > 1000 nM
18 | Cc1cccc(C(=O)c2ccc(Nc3ccccc3N)cc2)c1 | 467 | 574 | 580 | 
19 | Cc1cc(C(=O)c2ccccc2C)ccc1Nc1ccccc1N | 127 | 143 | 343 | 
20 | Cc1ccccc1Cc1ccc(Nc2ccc(F)cc2N)cc1Cl | > 10000 | > 100000 | > 10000 | 
21 | Nc1ccccc1Nc1ccc(C(=O)c2ccccc2Br)cc1 | 34 | 54 | 45 | 
22 | CCCCC(=O)O[C@]1(C(=O)CO)[C@@H](C)C[C@H]2[C@@H]3CCC4=CC(=O)C=C[C@]4(C)[C@@]3(F)[C@@H](O)C[C@@]21C [BETAMETHASONE VALERATE] |  |  |  | Inhibition (Mus musculus [23]): 38%; Inhibition (Mus musculus [24]): 41%; inhibition [25]: 67%
